KDM4C inh – inhibitors of human demethylase GASC-1 KDM4C; inhibition, % at 12.5 µM; hit rate 0.15% among 96,000; GST-KDM4C 2-372, H3K9me3 peptide, LANCE TR-FRET; AID 720574; Q9H3R0;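 active = mean replicate inhibition above about 25%, with at least 55% of replicates also reaching it, limit read from the data, passing the limit was not always enough; inconclusive = only one of those two conditions met; inactive = neither condition met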
Target sequence (Q9H3R0 2-372 limits assumed): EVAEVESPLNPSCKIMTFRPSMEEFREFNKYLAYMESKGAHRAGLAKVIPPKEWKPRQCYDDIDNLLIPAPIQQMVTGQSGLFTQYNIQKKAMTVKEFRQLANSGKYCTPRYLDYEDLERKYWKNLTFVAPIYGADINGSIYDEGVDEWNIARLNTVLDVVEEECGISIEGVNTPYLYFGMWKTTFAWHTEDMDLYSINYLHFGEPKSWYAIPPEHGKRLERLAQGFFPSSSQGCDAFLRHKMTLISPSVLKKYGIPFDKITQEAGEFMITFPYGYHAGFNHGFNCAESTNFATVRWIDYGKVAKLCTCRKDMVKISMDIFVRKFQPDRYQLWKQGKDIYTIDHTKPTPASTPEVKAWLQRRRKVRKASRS
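reagent = H3K9me3 peptide substrate, Fe(II), 2-oxoglutarate | system = GST-tagged GASC-1 (JMJD2C) catalytic fragment, aa 2-372 | amount = enzyme final amount 10 nM | read-out = Fall in 671/618 emission ratio as inhibition | medium = HEPES buffer, pH 7.5, plus ascorbate | schedule = 30 min reaction, 60 min detection, RT | measured by = LANCE TR-FRET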
IDH1 R132H inh – blocks human IDH1 R132H reductase activity; diaphorase/resazurin fluorescence, 60 min; inhibition, % at 10 µM; hit rate 0.18% among 70,000; in the data active = inhibition above about 34%; inconclusive = no clear call, values can overlap the other calls; inactive = below about 11%;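 note: 0% = DMSO and 100% = no enzyme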
Target sequence (O75874 whole entry R132H): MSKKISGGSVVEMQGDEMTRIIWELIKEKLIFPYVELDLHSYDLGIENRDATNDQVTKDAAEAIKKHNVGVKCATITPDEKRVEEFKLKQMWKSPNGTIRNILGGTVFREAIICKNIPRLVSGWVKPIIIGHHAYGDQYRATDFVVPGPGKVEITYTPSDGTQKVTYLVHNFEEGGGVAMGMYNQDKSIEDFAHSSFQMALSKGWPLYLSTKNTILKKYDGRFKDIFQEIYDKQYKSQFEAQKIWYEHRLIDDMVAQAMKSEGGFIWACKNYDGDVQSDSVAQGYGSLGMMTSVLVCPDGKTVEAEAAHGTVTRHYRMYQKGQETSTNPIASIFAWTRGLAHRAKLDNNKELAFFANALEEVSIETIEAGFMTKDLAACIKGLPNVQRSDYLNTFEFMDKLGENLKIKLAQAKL
Pf Dd2 inh – P. falciparum Dd2 growth inhibition. SYBR Green, 72 h; active compounds read low. activity change, % at 10 µM. hit rate 2.3% among 94,000. AID 1159554; in the data active = activity change below about -80%; inconclusive = no clear call, values can overlap the other calls
T cruzi growth-1 – T. cruzi proliferation inhibition. T. cruzi beta-gal in NIH3T3, GalScreen luminescence, 90 h. inhibition, % at 8.34 µM. hit rate 5.9% among 77,000;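 active = mean inhibition above about 93%, with at least 55% of replicates each passing it, limit read from the data, passing the limit was not always enough; inconclusive = only one of those two conditions holds; inactive = neither condition holds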
T cruzi growth-2 – Trypanosoma cruzi proliferation inhibition. inhibition, % at 8.35 µM. AID 651739. shares compounds with T cruzi growth-1. hit rate 72% among 5,600. T. cruzi beta-gal in NIH3T3, GalScreen luminescence, 90 h;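 active = mean replicate inhibition above about 95% and at least 55% of replicates individually reaching it, limit read from the data; inconclusive = only one of the two criteria is met; inactive = neither criterion is met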
T cruzi growth-3 – Trypanosoma cruzi proliferation inhibition. shares compounds with T cruzi growth-1. T. cruzi beta-gal in NIH3T3, GalScreen luminescence, 90 h. inhibition, % at 2.09 µM. hit rate 21% among 5,600. AID 651740;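 active = mean inhibition above about 95%, with at least 55% of replicates also reaching it, limit read from the data; inconclusive = meets just one of the two conditions; inactive = meets neither condition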;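 note: plate controls were neutral control median for no effect and positive control median for full effect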
3T3 cytotox – NIH/3T3 (mouse) viability loss. hit rate 14% among 5,600. cytotoxicity (signal decrease), % at 8.35 µM. NIH/3T3 viability, CellTiter-Glo ATP luminescence, 90 h. shares compounds with T cruzi growth-1;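 active = mean signal decrease across replicates above about 35% based on untreated-well scatter, with enough replicates individually passing, limit read from the data; inconclusive = no rule stated though some were filed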;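 note: 0% = median of neutral control wells and 100% = median of positive control wells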
NIH3T3 tox 2 – cytotoxicity in mouse NIH/3T3 fibroblasts; shares compounds with T cruzi growth-1; NIH/3T3 viability, CellTiter-Glo ATP luminescence, 90 h; inhibition, % at 24.9 µM; hit rate 56% among 5,600;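 active = mean loss of cell viability signal at or above a set limit, and enough replicates individually reaching it; inconclusive = meets only the mean limit or only the replicate share; inactive = meets neither condition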;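 note: 0% = median of neutral control wells and 100% = median of positive control wells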
* marks the source's active call; other numbers are inactive results; ? = inconclusive; / = no result given; ! = not active in a repeat. In the library only some 5.8% were active in any assay of this set; here they are far more common.

SMILES | KDM4C inh | IDH1 R132H inh | Pf Dd2 inh | T cruzi growth-1 | others
OC[C@@H]1[C@@H](c2ccc(-c3ccccc3F)cc2)[C@@H]2CN(Cc3ccncc3)CCCCN12 | 3.3 | / | 7.3 | 74.9
COc1ccc(S(=O)(=O)Nc2ccc3c(c2)CC(=O)N([C@@H](C)CO)C[C@@H](C)[C@@H](CN(C)Cc2ccc4c(c2)OCO4)O3)cc1 | -0.8 | 0.5 | -40.2 | 52.2
CNC[C@@H]1Oc2cc(C#Cc3ccccn3)ccc2S(=O)(=O)N([C@@H](C)CO)C[C@H]1C | -3.2 | -0.9 | -42.8 | 105.2* | T cruzi growth-2=107.3*;T cruzi growth-3=72.9;3T3 cytotox=-36.1;NIH3T3 tox 2=-22.1
C[C@@H]1CN([C@H](C)CO)C(=O)c2cc(NC(=O)C3CCCCC3)ccc2O[C@@H](C)CCCCO[C@H]1CN(C)C(=O)NC1CCCCC1 | 7.4 | / | -26.0 | 113.6* | T cruzi growth-2=97.9*;T cruzi growth-3=89.6;3T3 cytotox=-20.6;NIH3T3 tox 2=36.8
C[C@H]1CN([C@@H](C)CO)C(=O)c2cc(NS(=O)(=O)c3ccccc3)ccc2O[C@H]1CN(C)Cc1ccc(C(F)(F)F)cc1 | 0.2 | -0.3 | -65.0 | ? | T cruzi growth-2=106.3*;T cruzi growth-3=61.6;3T3 cytotox=16.3;NIH3T3 tox 2=8.3
COc1ccc(S(=O)(=O)Nc2ccc3c(c2)C(=O)N([C@H](C)CO)C[C@H](C)[C@@H](CN(C)S(=O)(=O)c2cccs2)OCCCC[C@H](C)O3)cc1 | 11.4 | / | -37.8 | 41.5
C[C@@H]1CN([C@H](C)CO)S(=O)(=O)c2ccc(C#Cc3ccccc3)cc2O[C@H]1CN(C)C(=O)Cc1ccccn1 | -0.3 | -0.2 | ? | ? | T cruzi growth-2=100.0*;T cruzi growth-3=24.3;3T3 cytotox=24.1;NIH3T3 tox 2=84.8*
C[C@H](CO)N1C[C@H](C)[C@H](CN(C)Cc2ccc(C(=O)Nc3ccccc3N)cc2)Oc2c(NC(=O)C3CC3)cccc2C1=O | -0.1 | / | -15.8 | 97.8* | T cruzi growth-2=106.2*;T cruzi growth-3=93.7;3T3 cytotox=0.8;NIH3T3 tox 2=43.1*
C[C@@H]1CCCCO[C@@H](CN(C)Cc2ccc(C(F)(F)F)cc2)[C@@H](C)CN([C@@H](C)CO)C(=O)c2cc(NC(=O)Nc3cccc4ccccc34)ccc2O1 | -3.0 | 1.9 | 7.9 | ? | T cruzi growth-2=107.5*;T cruzi growth-3=99.5*;3T3 cytotox=11.3;NIH3T3 tox 2=7.6
COc1ccc(OC)c(C2C(C(=O)c3cccs3)C(=O)C(=O)N2Cc2cccnc2)c1 (stereo not given) | / | 0.0 | / | /
CNC[C@@H]1Oc2cc(C#Cc3ccncc3)ccc2S(=O)(=O)N([C@@H](C)CO)C[C@@H]1C | 5.0 | 9.9 | -32.1 | /
C#CCN1C(=O)C(O)(CC(=O)c2ccc(C)o2)c2ccccc21 (stereo not given) | / | 0.2 | / | /
CC(C)(C)c1ccc(S(=O)(=O)N2CCN(c3ccc([N+](=O)[O-])c(NCc4cccnc4)c3)CC2)cc1 | / | -0.1 | / | /
COCC(=O)N1CC[C@@H]2[C@H]1c1cc(-c3ccccc3)ccc1N(C)[C@@H]2CO | 2.3 | / | 14.8 | 107.8* | T cruzi growth-2=96.1*;T cruzi growth-3=84.8;3T3 cytotox=-9.2;NIH3T3 tox 2=-3.5
COc1ccc(S(=O)(=O)N(C)C[C@@H]2Oc3c(NC(=O)Nc4cccc5ccccc45)cccc3C(=O)N([C@@H](C)CO)C[C@H]2C)cc1 | -0.6 | 2.3 | / | /
COc1ccc(-c2ccc([C@@H]3[C@H](C#N)N(C(=O)C4CC4)[C@H]3CO)cc2)cc1 | 0.9 | / | -11.9 | 57.6
COc1ccc2c3c([nH]c2c1)[C@@H](CO)N(C(=O)Nc1ccc(F)cc1)CC31CCN(S(=O)(=O)c2cccc(C)c2)CC1 | -1.8 | / | -41.8 | /
C[C@H](CO)N1C[C@H](C)[C@H](CN(C)C(=O)Nc2ccc3c(c2)OCO3)OCCCC[C@H](C)Oc2ccc(NS(=O)(=O)c3ccccc3)cc2C1=O | 0.0 | -1.6 | -35.0 | 101.3* | T cruzi growth-2=107.0*;T cruzi growth-3=40.5;3T3 cytotox=6.1;NIH3T3 tox 2=-4.9
CC(C)CC#Cc1ccc2c(c1)O[C@@H](CN(C)C(=O)NC1CCCC1)[C@H](C)CN([C@@H](C)CO)S2(=O)=O | -0.5 | 28.9 | -22.8 | 118.1* | T cruzi growth-2=100.4*;T cruzi growth-3=77.3;3T3 cytotox=18.7;NIH3T3 tox 2=8.8
COc1ccccc1-c1ccc([C@@H]2[C@@H](C#N)N(C(=O)C3CCC3)[C@H]2CO)cc1 | -0.1 | / | 3.9 | 48.5
COc1ccc(NC(=O)N(C)C[C@@H]2Oc3cc(C#CCC(C)C)ccc3S(=O)(=O)N([C@@H](C)CO)C[C@@H]2C)cc1 | -1.2 | -0.2 | -50.0 | 98.6* | T cruzi growth-2=105.6*;T cruzi growth-3=111.2*;3T3 cytotox=-10.7;NIH3T3 tox 2=95.9*
CN1C(=O)c2cc(NC(=O)Nc3ccc(Cl)cc3)ccc2OC[C@@H]2O[C@H](CC(=O)NCCN3CCCCC3)CC[C@@H]21 | 1.0 | / | -22.8 | 102.9* | T cruzi growth-2=108.5*;T cruzi growth-3=79.0;3T3 cytotox=-0.4;NIH3T3 tox 2=8.2
C[C@H]1CN([C@@H](C)CO)C(=O)Cc2cc(N(C)C)ccc2O[C@@H]1CN(C)Cc1ccc(C(F)(F)F)cc1 | -0.7 | -0.3 | 7.7 | 118.8* | T cruzi growth-2=111.1*;T cruzi growth-3=82.5;3T3 cytotox=-11.5;NIH3T3 tox 2=4.5
CO[C@@H]1CN(C)C(=O)c2cc(NC(=O)c3ccccc3F)ccc2OC[C@H](C)N(C(=O)c2ccccc2F)C[C@H]1C | 1.6 | 0.2 | -33.9 | 25.9
C[C@@H]1CCCCO[C@H](CN(C)S(=O)(=O)c2ccc(Cl)cc2)[C@H](C)CN([C@H](C)CO)C(=O)c2cc(NS(=O)(=O)c3cccs3)ccc2O1 | -2.2 | / | / | 112.3* | T cruzi growth-2=105.6*;T cruzi growth-3=96.3*;3T3 cytotox=4.0;NIH3T3 tox 2=-28.7
SMILES | KDM4C inh | IDH1 R132H inh | Pf Dd2 inh | T cruzi growth-1 | others
O=S(=O)(NC1CCCCC1Sc1nnc(Nc2ccccc2)s1)c1ccccc1 (stereo not given) | / | 1.4 | / | /
C[C@H]1CN([C@@H](C)CO)S(=O)(=O)c2ccc(C3=CCCCC3)cc2O[C@H]1CN(C)Cc1ccccc1 | 0.0 | -0.5 | -53.3 | 120.1* | T cruzi growth-2=91.1;T cruzi growth-3=92.8;3T3 cytotox=68.5*;NIH3T3 tox 2=105.4*
COc1ccc(C#Cc2ccc([C@H]3[C@@H](CO)N4CCCCN(C(=O)Nc5ccccc5F)C[C@H]34)cc2)cc1 | 13.8 | / | -77.0 | 83.6
COc1ccc(S(=O)(=O)N(C)C[C@H]2OCCCC[C@@H](C)Oc3ccc(NS(=O)(=O)c4ccc(C)cc4)cc3C(=O)N([C@H](C)CO)C[C@@H]2C)cc1 | 0.5 | / | -17.6 | 7.5
Cc1ccccc1S(=O)(=O)N1CCCCN2[C@@H](CO)[C@H](c3ccc(C#CCN(C)C)cc3)[C@@H]2C1 | 2.1 | / | -49.1 | 67.0
Cc1ccc(S(=O)(=O)Nc2ccc3c(c2)C(=O)N([C@@H](C)CO)C[C@H](C)[C@@H](CN(C)S(=O)(=O)c2ccccc2)OCCCC[C@H](C)O3)cc1 | -0.1 | / | -64.3 | 102.3* | T cruzi growth-2=109.4*;T cruzi growth-3=77.7;3T3 cytotox=6.5;NIH3T3 tox 2=-6.5
C[C@@H]1CN([C@H](C)CO)C(=O)Cc2cc(N(C)C)ccc2O[C@H]1CN(C)Cc1ccc(C(F)(F)F)cc1 | -0.1 | -3.0 | 40.9 | 108.0* | T cruzi growth-2=89.5;T cruzi growth-3=64.2;3T3 cytotox=3.7;NIH3T3 tox 2=14.3
CCC(=O)N1CCCCN2[C@H](CO)[C@@H](c3ccc(C#Cc4ccccc4F)cc3)[C@@H]2C1 | -1.7 | / | -13.2 | ? | T cruzi growth-2=100.9*;T cruzi growth-3=52.9;3T3 cytotox=21.2;NIH3T3 tox 2=104.4*
COc1ccc(OC)c(C(=O)CSc2nnc(-c3ccco3)n2C)c1 | / | -1.0 | / | /
C[C@H]1CCCCO[C@H](CN(C)S(=O)(=O)c2ccc(Cl)cc2)[C@@H](C)CN([C@@H](C)CO)C(=O)c2cc(NC(=O)CCC(F)(F)F)ccc2O1 | -1.8 | 4.1 | -72.5 | 105.5* | T cruzi growth-2=102.8*;T cruzi growth-3=70.4;3T3 cytotox=-0.1;NIH3T3 tox 2=18.6
Cc1cc(Cl)ccc1OCC(=O)Nc1cc(Cl)ccc1C(=O)O | / | -0.7 | / | /
CC(C)CC#Cc1ccc2c(c1)O[C@H](CN(C)S(=O)(=O)c1ccc(F)cc1)[C@@H](C)CN([C@H](C)CO)S2(=O)=O | 0.6 | 0.3 | -65.6 | /
Cc1cccc(-c2ccc([C@@H]3[C@@H](CO)N4CCCCN(C(=O)c5ccncc5)C[C@H]34)cc2)c1 | -0.8 | / | 0.4 | 31.5
COc1cc2c(cc1NC(=O)CN(C)S(=O)(=O)c1ccc(Cl)cc1)oc1ccccc12 | / | -0.4 | / | /

From PubChem
